Values after ≈ are worked out from the molar mass of the structure shown.
Legend:
[1] = system: Aspergillus ochraceus; test: Ratio of bifonazole to compound for Aspergillus ochraceus ATCC 12066; type: functional
[2] = system: Aspergillus ochraceus; test: Ratio of ketoconazole to compound for Aspergillus ochraceus ATCC 12066; type: functional
[3] = system: Candida albicans; test: Antifungal activity against Candida albicans isolated from human after 72 hrs by serial dilution technique; type: functional
Method in brief: (§1)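 Modified microdilution in 96-well plates. Fungi were kept on malt agar at 4 °C. Spores were washed off in sterile 0.85% saline with 0.1% Tween 80. Compounds were dissolved at 1 mg/ml in 5% DMSO with 0.1% Tween 80 and added to malt broth with inoculum. Plates were shaken at 160 rpm for 72 h at 28 °C. Duplicate, repeated three times.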

[4] = system: Aspergillus ochraceus; test: Antifungal activity against Aspergillus ochraceus ATCC 12066 after 72 hrs by serial dilution technique; type: functional; conditions: ATCC 12066, 72 h; method in brief: as §1
[5] = system: Aspergillus fumigatus; test: Antifungal activity against Aspergillus fumigatus isolated from human incubated for 72 hrs followed by serial sub-cultivation for 72 hrs by serial dilution technique; type: functional
Method in brief: (§2)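 MFC: material from 72 h malt broth microdilution wells was serially sub-cultured into fresh broth plates and incubated a further 72 h at 28 °C. Fungicidal concentration is taken from growth after sub-culture. Duplicate, repeated three times.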

[6] = system: Aspergillus ochraceus; test: Antifungal activity against Aspergillus ochraceus after 72 hrs by serial dilution technique
[7] = system: Listeria monocytogenes; test: Antibacterial activity against Listeria monocytogenes NCTC 7973 after 24 hrs by microdilution method; type: functional; conditions: NCTC 7973, 24 h
Method in brief: (§3)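 Broth microdilution in 96-well plates. Bacterial suspensions were adjusted in sterile saline to 1.0 × 10⁵ CFU/ml, prepared daily and kept at 4 °C. Compound was added to LB broth with 1.0 × 10⁴ CFU per well and shaken at 160 rpm for 24 h at […] (so in the source). MIC is the lowest concentration with no visible growth under a binocular microscope. OD655 was also read. Duplicate, repeated three times.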

[8] = system: Talaromyces funiculosus; test: Ratio of bifonazole to compound for Penicillium funiculosum ATCC 36839; type: functional
[9] = system: Penicillium ochrochloron; test: Ratio of bifonazole to compound for Penicillium ochrochloron ATCC 9112; type: functional
[10] = system: Bacillus cereus; test: Antibacterial activity against clinical isolate of Bacillus cereus incubated for 24 hrs followed by serial sub-cultivation for 24 hrs by microdilution; type: functional
Method in brief: (§4)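 MBC: after the 24 h LB broth microdilution (1.0 × 10⁴ CFU per well, 160 rpm), wells were serially sub-cultured into fresh broth plates and incubated a further 24 h. MBC is the lowest concentration with no visible growth, taken as 99.5% killing of the original inoculum. Duplicate, repeated three times.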

[11] = system: Pseudomonas aeruginosa; test: Ratio of ampicillin MIC to compound MIC for Pseudomonas aeruginosa ATCC 27853; type: functional
[12] = system: Talaromyces funiculosus; test: Antifungal activity against Penicillium funiculosum ATCC 36839 incubated for 72 hrs followed by serial sub-cultivation for 72 hrs by serial dilution technique; type: functional; conditions: ATCC 36839, 72 h; method in brief: as §2
[13] = system: Trichoderma viride; test: Antifungal activity against Trichoderma viride IAM 5061 incubated for 72 hrs followed by serial sub-cultivation for 72 hrs by serial dilution technique; type: functional; conditions: IAM 5061, 72 h; method in brief: as §2
[14] = system: Listeria monocytogenes; test: Antibacterial activity against Listeria monocytogenes NCTC 7973 incubated for 24 hrs followed by serial sub-cultivation for 24 hrs by microdilution; type: functional; conditions: NCTC 7973, 24 h; method in brief: as §4
[15] = system: Aspergillus flavus; test: Antifungal activity against Aspergillus flavus ATCC 9643 incubated for 72 hrs followed by serial sub-cultivation for 72 hrs by serial dilution technique; type: functional; conditions: ATCC 9643, 72 h; method in brief: as §2
[16] = system: Trichoderma viride; test: Antifungal activity against Trichoderma viride IAM 5061 after 72 hrs by serial dilution technique; type: functional; conditions: IAM 5061, 72 h; method in brief: as §1
[17] = system: Staphylococcus aureus; test: Antibacterial activity against Staphylococcus aureus ATCC 6538 incubated for 24 hrs followed by serial sub-cultivation for 24 hrs by microdilution method; type: functional; conditions: ATCC 6538, 24 h; method in brief: as §4
[18] = system: Enterococcus faecalis; test: Antibacterial activity against Enterococcus faecalis isolated from human after 24 hrs by microdilution method; type: functional; method in brief: as §3
[19] = system: Staphylococcus aureus; test: Antibacterial activity against Staphylococcus aureus ATCC 6538 after 24 hrs by microdilution method; type: functional; conditions: ATCC 6538, 24 h; method in brief: as §3
[20] = system: Penicillium ochrochloron; test: Antifungal activity against Penicillium ochrochloron ATCC 9112 after 72 hrs by serial dilution technique; type: functional; conditions: ATCC 9112, 72 h; method in brief: as §1
[21] = system: Micrococcus flavus; test: Antibacterial activity against Micrococcus flavus ATCC 10240 incubated for 24 hrs followed by serial sub-cultivation for 24 hrs by microdilution; type: functional; conditions: ATCC 10240, 24 h; method in brief: as §4
[22] = system: Aspergillus flavus; test: Antifungal activity against Aspergillus flavus ATCC 9643 after 72 hrs by serial dilution technique; type: functional; conditions: ATCC 9643, 72 h; method in brief: as §1
[23] = system: Aspergillus niger; test: Antifungal activity against Aspergillus niger ATCC 6275 after 72 hrs by serial dilution technique; type: functional; conditions: ATCC 6275, 72 h; method in brief: as §1
[24] = system: Salmonella typhimurium; test: Antibacterial activity against Salmonella Typhimurium ATCC 13311 incubated for 24 hrs followed by serial sub-cultivation for 24 hrs by microdilution; type: functional, Salmonella enterica subsp. enterica serovar Typhimurium; conditions: Salmonella enterica, ATCC 13311, 24 h; method in brief: as §4
[25] = system: Candida albicans; test: Antifungal activity against Candida albicans isolated from human incubated for 72 hrs followed by serial sub-cultivation for 72 hrs by serial dilution technique; type: functional; method in brief: as §2
[26] = system: Aspergillus fumigatus; test: Ratio of ketoconazole to compound for Aspergillus fumigatus isolated from human; type: functional
[27] = system: Talaromyces funiculosus; test: Antifungal activity against Penicillium funiculosum ATCC 36839 after 72 hrs by serial dilution technique; type: functional; conditions: ATCC 36839, 72 h; method in brief: as §1
[28] = system: Penicillium ochrochloron; test: Antifungal activity against Penicillium ochrochloron ATCC 9112 incubated for 72 hrs followed by serial sub-cultivation for 72 hrs by serial dilution technique; type: functional; conditions: ATCC 9112, 72 h; method in brief: as §2
[29] = system: Candida albicans; test: Ratio of ketoconazole to compound for Candida albicans isolated from human; type: functional
[30] = system: Penicillium ochrochloron; test: Ratio of ketoconazole to compound for Penicillium ochrochloron ATCC 9112; type: functional
[31] = system: Pseudomonas aeruginosa; test: Antibacterial activity against Pseudomonas aeruginosa ATCC 27853 after 24 hrs by microdilution method; type: functional; conditions: ATCC 27853, 24 h; method in brief: as §3
[32] = system: Aspergillus niger; test: Ratio of bifonazole to compound for Aspergillus niger ATCC 6275; type: functional
[33] = system: Enterococcus faecalis; test: Antibacterial activity against Enterococcus faecalis isolated from human incubated for 24 hrs followed by serial sub-cultivation for 24 hrs by microdilution; type: functional; method in brief: as §4
[34] = system: Candida albicans; test: Ratio of bifonazole to compound for Candida albicans isolated from human; type: functional
[35] = system: Salmonella typhimurium; test: Antibacterial activity against Salmonella Typhimurium ATCC 13311 after 24 hrs by microdilution method; type: functional, Salmonella enterica subsp. enterica serovar Typhimurium; conditions: Salmonella enterica, ATCC 13311, 24 h; method in brief: as §3
[36] = system: Escherichia coli; test: Antibacterial activity against Escherichia coli ATCC 35210 incubated for 24 hrs followed by serial sub-cultivation for 24 hrs by microdilution; type: functional; conditions: ATCC 35210, 24 h; method in brief: as §4
[37] = system: Bacillus cereus; test: Antibacterial activity against clinical isolate of Bacillus cereus after 24 hrs by microdilution method; type: functional; method in brief: as §3
[38] = system: Trichoderma viride; test: Ratio of bifonazole to compound for Trichoderma viride IAM 5061; type: functional
[39] = system: Aspergillus niger; test: Antifungal activity against Aspergillus niger ATCC 6275 incubated for 72 hrs followed by serial sub-cultivation for 72 hrs by serial dilution technique; type: functional; conditions: ATCC 6275, 72 h; method in brief: as §2
[40] = system: Pseudomonas aeruginosa; test: Antibacterial activity against Pseudomonas aeruginosa ATCC 27853 incubated for 24 hrs followed by serial sub-cultivation for 24 hrs by microdilution; type: functional; conditions: ATCC 27853, 24 h; method in brief: as §4
[41] = system: Escherichia coli; test: Antibacterial activity against Escherichia coli ATCC 35210 after 24 hrs by microdilution method; type: functional; conditions: ATCC 35210, 24 h; method in brief: as §3
[42] = system: Aspergillus ochraceus; test: Antifungal activity against Aspergillus ochraceus ATCC 12066 incubated for 72 hrs followed by serial sub-cultivation for 72 hrs by serial dilution technique; type: functional; conditions: ATCC 12066, 72 h; method in brief: as §2
[43] = system: Micrococcus flavus; test: Antibacterial activity against Micrococcus flavus ATCC 10240 after 24 hrs by microdilution method; type: functional; conditions: ATCC 10240, 24 h; method in brief: as §3

## CCNc1nc(C)c(C(=O)/C=C/c2ccc(F)cc2)s1
[1]
  Ratio: 10
[2]
  Ratio: 10
[3]
  MIC: 34.5 µM (≈ 10 µg/mL)
[4]
  MIC: 68.9 µM (≈ 20 µg/mL)
[5]
  MFC: 68.9 µM (≈ 20 µg/mL)
[6]
  MIC: 51.7 µM (≈ 15 µg/mL)
[7]
  MIC: 86.2 µM (≈ 25 µg/mL)
[8]
  Ratio: 10
[9]
  Ratio: 10
[10]
  MBC: 86.2 µM (≈ 25 µg/mL)
[11]
  Ratio: 10
[12]
  MFC: 68.9 µM (≈ 20 µg/mL)
[13]
  MFC: 68.9 µM (≈ 20 µg/mL)
[14]
  MBC: 103 µM (≈ 30 µg/mL)
[15]
  MFC: 86.2 µM (≈ 25 µg/mL)
[16]
  MIC: 34.5 µM (≈ 10 µg/mL)
[17]
  MBC: 68.9 µM (≈ 20 µg/mL)
[18]
  MIC: 51.7 µM (≈ 15 µg/mL)
[19]
  MIC: 68.9 µM (≈ 20 µg/mL)
[20]
  MIC: 68.9 µM (≈ 20 µg/mL)
[21]
  MBC: 68.9 µM (≈ 20 µg/mL)
[22]
  MIC: 68.9 µM (≈ 20 µg/mL)
[23]
  MIC: 34.5 µM (≈ 10 µg/mL)
[24]
  MBC: 51.7 µM (≈ 15 µg/mL)
[25]
  MFC: 68.9 µM (≈ 20 µg/mL)
[26]
  Ratio: 10
[27]
  MIC: 34.5 µM (≈ 10 µg/mL)
[28]
  MFC: 86.2 µM (≈ 25 µg/mL)
[29]
  Ratio: 10
[30]
  Ratio: 10
[31]
  MIC: 68.9 µM (≈ 20 µg/mL)
[32]
  Ratio: 10
[33]
  MBC: 68.9 µM (≈ 20 µg/mL)
[34]
  Ratio: 10
[35]
  MIC: 51.7 µM (≈ 15 µg/mL)
[36]
  MBC: 68.9 µM (≈ 20 µg/mL)
[37]
  MIC: 86.2 µM (≈ 25 µg/mL)
[38]
  Ratio: 10
[39]
  MFC: 51.7 µM (≈ 15 µg/mL)
[40]
  MBC: 68.9 µM (≈ 20 µg/mL)
[41]
  MIC: 51.7 µM (≈ 15 µg/mL)
[42]
  MFC: 86.2 µM (≈ 25 µg/mL)
[43]
  MIC: 51.7 µM (≈ 15 µg/mL)
